The entries come from a sample that favours hits as a whole.
HUVEC inhibit = inhibitors of HUVEC proliferation, primary screen, cell-based, 384-well; viability, % at 10 µM (by protocol); CellTiter-Glo luminescence, 72 h; active compounds read low; AID 648, 2007; 86,000 tested, 1.1% active;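 active = viability at or below 30%; inactive = viability above 30%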;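 also: 100% = median luminescence of DMSO-only cell control wells on each plate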
HCT116 bCat-KO = primary screen for growth suppressors in beta-catenin knockout HCT116 cells (colon tumor, human); viability, % at 10 µM; AID 818, 2007; 140,000 tested, 1.5% active; HCT116 beta-catenin knockout viability, CellTiter-Glo, 60 h; active compounds read low;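 active = viability at or under a set limit, the compound median less 4 SD, cut at about 6% in these data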;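 also: 0% = Hyamine 1622 control at 20 µM and 100% = untreated cell control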
HCT116 PTEN-null = growth suppression of PTEN-null HCT116, primary screen, cell-based, CellTiter-Glo; viability, % at 10 µM; 140,000 tested, 1.2% active; HCT116 PTEN-null viability, 60 h; active compounds read low; AID 827, 2007;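 active = viability at or below a set limit, 4 SD under the median of all tested compounds, cut at about 3.7% in these data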;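 also: PTEN knockout HCT116 line with beta catenin targeted HCT116 as companion control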
Lung fibro prol = antiproliferative effect on LL 47 fibroblasts – human, LL 47 cells, CellTiter-Glo luminescence, primary screen; LL 47 human lung fibroblast viability, ATP luminescence; active compounds read low; viability, % at 10 µM; 85,000 tested, 1.1% active; AID 719, 2007;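 active = viability at or below 50% in the single dose screen; inactive = viability above 50%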;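 also: compound exposure lasted 72 h before the ATP readout; 100% = median luminescence of untreated cell-only wells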
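Assay system: human lung fibroblast line LL 47, low passage. Input: 1,150 fibroblasts seeded per well. Times: overnight cell rest, 72 h compound treatment at 37 °C. Evaluation: % viability of median cell-only signal. Technique: luminescent ATP detection, CellTiter-Glo. Control set: cell-only wells, no compound.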
H69AR inhibit = proliferation blockers of H69AR lung cancer cells, primary screen, cell-based, human, 86K library; H69AR lung tumor viability, ATP luminescence, 72 h; active compounds read low; viability, % at 10 µM; 85,000 tested, 6% active; AID 598, 2007;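 active = viability at or below 40%; inactive = viability above 40%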;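 also: multidrug resistant small cell line overexpressing MRP-1 efflux transporter; 100% = mean luminescence of untreated control wells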
An asterisk follows results filed as active.

Results for CCCn1c(NC(=O)c2cccc(S(=O)(=O)N3CCCC3)c2)nc2ccccc21 ?
HUVEC inhibit: 52; HCT116 bCat-KO: 2.9*; HCT116 PTEN-null: 2.0*; Lung fibro prol: 53; H69AR inhibit: 17*

Results for Cc1ccc(-n2nnc3c(SCC(=O)NCC4CCCO4)ncnc32)cc1 (stereo not given) ?
HUVEC inhibit: 86; HCT116 bCat-KO: 62; HCT116 PTEN-null: 62; Lung fibro prol: 97; H69AR inhibit: 86

Results for CC1=NOC(=O)/C1=C\c1ccc(-c2ccc(Cl)cc2Cl)o1 ?
HCT116 bCat-KO: 4.7*; HCT116 PTEN-null: 8

Results for CCn1cc([N+](=O)[O-])c(C(=O)N2N=C(c3ccc4ccccc4c3)CC2c2ccccc2O)n1 (stereo not given) ?
HUVEC inhibit: 15*; HCT116 bCat-KO: 3.2*; HCT116 PTEN-null: 5; Lung fibro prol: 80; H69AR inhibit: 86

What do the screens show for `CN1CCN(C2=Cc3ccccc3Sc3cc(F)c(Cl)cc32)CC1`?
HUVEC inhibit: 8.8*; HCT116 bCat-KO: 22; HCT116 PTEN-null: 27; Lung fibro prol: 94; H69AR inhibit: 0.0*

How did CCc1cccc(Nc2cc(C)nc3ncnn23)c1 do in these assays?
HUVEC inhibit: 94; HCT116 bCat-KO: 91; HCT116 PTEN-null: 93; Lung fibro prol: 92; H69AR inhibit: 89

Results for O=c1c(C(c2nnnn2C2CCCCC2)N2CCCCC2)coc2ccc(Cl)cc12 (stereo not given) ?
HUVEC inhibit: 64; HCT116 bCat-KO: 89; HCT116 PTEN-null: 81; Lung fibro prol: 94; H69AR inhibit: 18*

Results for CCCS(=O)(=O)C(=C(Nc1ccccc1)Nc1ccccc1)S(=O)(=O)CCC ?
HUVEC inhibit: 82; HCT116 bCat-KO: 94; HCT116 PTEN-null: 90; Lung fibro prol: 96; H69AR inhibit: 30*

Results for NNc1nc2c(F)cc(F)cc2s1 ?
HCT116 bCat-KO: 88; HCT116 PTEN-null: 87

What do the screens show for `CCCCc1ccc(-c2csc(/C(C#N)=C\c3ccc(C)o3)n2)cc1`?
HCT116 bCat-KO: 95; HCT116 PTEN-null: 87

How did Cc1ccc(/C=C/C(=O)O)cc1S(=O)(=O)N(CCO)CCO do in these assays?
HCT116 bCat-KO: 101; HCT116 PTEN-null: 100

How did FC(F)(F)c1cc(-c2ccco2)nc(NCc2cccnc2)n1 do in these assays?
HUVEC inhibit: 55; HCT116 bCat-KO: 47; HCT116 PTEN-null: 52; Lung fibro prol: 96; H69AR inhibit: 29*

Results for c1ccc2sc(Cc3nnc4n3CCCCC4)nc2c1 ?
HUVEC inhibit: 91; HCT116 bCat-KO: 79; HCT116 PTEN-null: 84; Lung fibro prol: 105; H69AR inhibit: 89

How did Cc1cccc(-c2nc(CN3CCCC(C(=O)NC4CCCCCC4)C3)c(C)o2)c1 (stereo not given) do in these assays?
HUVEC inhibit: 35; HCT116 bCat-KO: 58; HCT116 PTEN-null: 59; Lung fibro prol: 94; H69AR inhibit: 40*

How did O=C1c2ccccc2S(=O)(=O)N1CCOc1ccccc1 do in these assays?
HUVEC inhibit: 97; HCT116 bCat-KO: 99; HCT116 PTEN-null: 89; Lung fibro prol: 96; H69AR inhibit: 98

How did CC(=O)Nc1ccc(NC(=O)c2cc(C)nn2-c2ccccc2)cc1 do in these assays?
HUVEC inhibit: 111; HCT116 bCat-KO: 95; HCT116 PTEN-null: 94; Lung fibro prol: 105; H69AR inhibit: 89

Results for O=C(N/N=C/c1ccc(Br)s1)c1ccccc1[N+](=O)[O-] ?
HCT116 bCat-KO: 75; HCT116 PTEN-null: 87

What do the screens show for `CC(=O)Oc1cc2c(cc1Cl)C1(CC(c3ccccc3Cl)O2)CC(C)(C)NC(=S)N1` (stereo not given)?
HUVEC inhibit: 79; HCT116 bCat-KO: 2.0*; HCT116 PTEN-null: 2.0*; Lung fibro prol: 92; H69AR inhibit: 32*

How did Cc1cc(N/N=C/c2ccccc2Cl)nc(NCc2ccccc2)n1 do in these assays?
HCT116 bCat-KO: 42; HCT116 PTEN-null: 26

How did CCOc1cc(-c2cc(-c3ccc(C)cc3)nc(N)c2C#N)ccc1O do in these assays?
HUVEC inhibit: 41; HCT116 bCat-KO: 8; HCT116 PTEN-null: 7; Lung fibro prol: 65; H69AR inhibit: 6.9*

What do the screens show for `C=CCn1c(=O)/c(=C/c2cc(OC)c(OC)c(OC)c2)s/c1=C(/C#N)c1nc2ccccc2n1C`?
HUVEC inhibit: 50; HCT116 bCat-KO: 48; HCT116 PTEN-null: 56; Lung fibro prol: 55; H69AR inhibit: 10*

What do the screens show for `COc1ccc(NC(=O)c2cccs2)cc1OC`?
HUVEC inhibit: 97; HCT116 bCat-KO: 103; HCT116 PTEN-null: 81; Lung fibro prol: 106; H69AR inhibit: 107

How did CCc1nc2ccccc2c(=O)n1NC(=O)c1c(O)c2cccc3c2n(c1=O)CCC3 do in these assays?
HUVEC inhibit: 95; HCT116 bCat-KO: 71; HCT116 PTEN-null: 75; Lung fibro prol: 95; H69AR inhibit: 26*

How did Nc1ccc(-c2nc3c(Cl)cc(N)cc3[nH]2)cc1 do in these assays?
HUVEC inhibit: 110; HCT116 bCat-KO: 88; HCT116 PTEN-null: 90; Lung fibro prol: 96; H69AR inhibit: 31*

How did COCc1cc(C)nc(Nc2ccccc2C)c1C#N do in these assays?
HUVEC inhibit: 91; HCT116 bCat-KO: 92; HCT116 PTEN-null: 97; Lung fibro prol: 84; H69AR inhibit: 98

What do the screens show for `CCN(CC)S(=O)(=O)c1cccc(C(=O)Nc2nc3cc4c(cc3s2)OCCO4)c1`?
HUVEC inhibit: 104; HCT116 bCat-KO: 39; HCT116 PTEN-null: 54; Lung fibro prol: 95; H69AR inhibit: 22*

What do the screens show for `CCOC(=O)N1CCN(c2cc3[nH]c(=S)[nH]c3cc2F)CC1`?
HUVEC inhibit: 98; HCT116 bCat-KO: 102; HCT116 PTEN-null: 100; Lung fibro prol: 98; H69AR inhibit: 65

Results for CC1=C(C)C(=O)NC(Nc2nc(C)c3cc(C)cc(C)c3n2)N1 (stereo not given) ?
HUVEC inhibit: 24*; Lung fibro prol: 14*; H69AR inhibit: 24*

Results for Cc1cc(C)n(-c2nc(NCCC(C)C)c3c4c(sc3n2)COC(C)(C)C4)n1 ?
HUVEC inhibit: 13*; HCT116 bCat-KO: 3.6*; HCT116 PTEN-null: 4; Lung fibro prol: 86; H69AR inhibit: 1.6*

Results for COC(=O)C1CCC(C)(C(=O)Nc2ccccc2)C1(C)C (stereo not given) ?
HUVEC inhibit: 103; HCT116 bCat-KO: 94; HCT116 PTEN-null: 102; Lung fibro prol: 99; H69AR inhibit: 92

Results for O=C(NC1CCCC1)c1cnn2c(C(F)(F)F)cc(-c3ccc4c(c3)OCO4)nc12 ?
HUVEC inhibit: 28*; HCT116 bCat-KO: 11; HCT116 PTEN-null: 7; Lung fibro prol: 84; H69AR inhibit: 17*

What do the screens show for `CCn1c2ccccc2c2cc(NC(C)=O)ccc21`?
HUVEC inhibit: 81; HCT116 bCat-KO: 93; HCT116 PTEN-null: 90; Lung fibro prol: 106; H69AR inhibit: 100

How did O=c1cc(CN2CCN(C/C=C/c3ccccc3)CC2)c2cc(O)c(-c3ccccc3)cc2o1 do in these assays?
HCT116 bCat-KO: 59; HCT116 PTEN-null: 57

What do the screens show for `CCCCN(N=Nc1nonc1OC)c1nonc1OC`?
HUVEC inhibit: 95; HCT116 bCat-KO: 83; HCT116 PTEN-null: 81; Lung fibro prol: 97; H69AR inhibit: 84

How did COc1ccc(/C=C/C(=O)NCCCc2ccccc2)cc1 do in these assays?
HCT116 bCat-KO: 98; HCT116 PTEN-null: 95

High-throughput results: PubChem BioAssay, SRMLSC
